Experimental data as given in ChEMBL document CHEMBL4184294, “A small group of sulfated benzofurans induces steady-state submaximal inhibition of thrombin” (Bioorg Med Chem Lett, 2018).
The source made the active and inactive calls. No cut-off for these calls is given here.

Tests used:
Prothrombin [1] = target: T1, Prothrombin (Homo sapiens, UniProt P00734); assay: Partial allosteric inhibition of human thrombin at 500 uM using spectrozyme TH as substrate pretreated for 10 mins followed by substrate addition by spectrophotometric method relative to control
Prothrombin [2] = target: T1, Prothrombin; assay: Partial allosteric inhibition of human thrombin using spectrozyme TH as substrate pretreated for 10 mins followed by substrate addition by spectrophotometric method
How it was run: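 Chromogenic substrate hydrolysis by thrombin read spectrophotometrically in 20 mM Tris-HCl pH 7.4 with […], 100 mM NaCl and 0.1% PEG 8000 at 25 °C. Sigmoidal fits gave IC50 and efficacy (ΔY). Errors ±1 S.E.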

Prothrombin [3] = target: T1, Prothrombin; assay: Partial allosteric inhibition of human thrombin at 300 uM using spectrozyme TH as substrate pretreated for 10 mins followed by substrate addition by spectrophotometric method relative to control
[4] = test system: CCOC(=O)c1c(C)oc2cc(OCCc3ccccc3)c(OCc3oc4cc(OC)c(OS(=O)(=O)O)cc4c3C(=O)OCC)cc12; assay: Non competitive inhibition of human thrombin assessed as substrate Vmax at 1 uM using varying levels of spectrozyme TH as substrate measured after 10 mins by Michaelis-Menten plot analysis (reference value: 51.0 +/- 2.8 mAU/min)
[5] = test system: CCOC(=O)c1c(C)oc2cc(OCCc3ccccc3)c(OCc3oc4cc(OC)c(OS(=O)(=O)O)cc4c3C(=O)OCC)cc12; assay: Non competitive inhibition of human thrombin assessed as substrate Vmax at 10 uM using varying levels of spectrozyme TH as substrate measured after 10 mins by Michaelis-Menten plot analysis (reference value: 51.0 +/- 2.8 mAU/min)
[6] = test system: CCOC(=O)c1c(C)oc2cc(OCCc3ccccc3)c(OCc3oc4cc(OC)c(OS(=O)(=O)O)cc4c3C(=O)OCC)cc12; assay: Non competitive inhibition of human thrombin assessed as substrate Vmax at 40 uM using varying levels of spectrozyme TH as substrate measured after 10 mins by Michaelis-Menten plot analysis (reference value: 51.0 +/- 2.8 mAU/min)
[7] = test system: CCOC(=O)c1c(C)oc2cc(OCCc3ccccc3)c(OCc3oc4cc(OC)c(OS(=O)(=O)O)cc4c3C(=O)OCC)cc12; assay: Non competitive inhibition of human thrombin assessed as substrate Km at 1 uM using varying levels of spectrozyme TH as substrate measured after 10 mins by Michaelis-Menten plot analysis (reference value: 9.3 +/- 2.8 uM)
[8] = test system: CCOC(=O)c1c(C)oc2cc(OCCc3ccccc3)c(OCc3oc4cc(OC)c(OS(=O)(=O)O)cc4c3C(=O)OCC)cc12; assay: Non competitive inhibition of human thrombin assessed as substrate Km at 2 uM using varying levels of spectrozyme TH as substrate measured after 10 mins by Michaelis-Menten plot analysis (reference value: 9.3 +/- 2.8 uM)
[9] = test system: CCOC(=O)c1c(C)oc2cc(OCCc3ccccc3)c(OCc3oc4cc(OC)c(OS(=O)(=O)O)cc4c3C(=O)OCC)cc12; assay: Non competitive inhibition of human thrombin assessed as substrate Km at 10 uM using varying levels of spectrozyme TH as substrate measured after 10 mins by Michaelis-Menten plot analysis (reference value: 9.3 +/- 2.8 uM)
[10] = test system: CCOC(=O)c1c(C)oc2cc(OCCc3ccccc3)c(OCc3oc4cc(OC)c(OS(=O)(=O)O)cc4c3C(=O)OCC)cc12; assay: Non competitive inhibition of human thrombin assessed as substrate Km at 40 uM using varying levels of spectrozyme TH as substrate measured after 10 mins by Michaelis-Menten plot analysis (reference value: 9.3 +/- 2.8 uM)
[11] = test system: CCOC(=O)c1c(C)oc2cc(OCc3ccccc3)c(OCc3oc4cc(OCC5CCCCC5)c(OS(=O)(=O)O)cc4c3C(=O)OCC)cc12; assay: Mixed-type inhibition of human thrombin assessed as substrate Vmax at 1 uM using varying levels of spectrozyme TH as substrate measured after 10 mins by Michaelis-Menten plot analysis (reference value: 48.2 +/- 2.8 mAU/min)
[12] = test system: CCOC(=O)c1c(C)oc2cc(OCc3ccccc3)c(OCc3oc4cc(OCC5CCCCC5)c(OS(=O)(=O)O)cc4c3C(=O)OCC)cc12; assay: Mixed-type inhibition of human thrombin assessed as substrate Vmax at 2 uM using varying levels of spectrozyme TH as substrate measured after 10 mins by Michaelis-Menten plot analysis (reference value: 48.2 +/- 2.8 mAU/min)
[13] = test system: CCOC(=O)c1c(C)oc2cc(OCc3ccccc3)c(OCc3oc4cc(OCC5CCCCC5)c(OS(=O)(=O)O)cc4c3C(=O)OCC)cc12; assay: Mixed-type inhibition of human thrombin assessed as substrate Vmax at 10 uM using varying levels of spectrozyme TH as substrate measured after 10 mins by Michaelis-Menten plot analysis (reference value: 48.2 +/- 2.8 mAU/min)
[14] = test system: CCOC(=O)c1c(C)oc2cc(OCc3ccccc3)c(OCc3oc4cc(OCC5CCCCC5)c(OS(=O)(=O)O)cc4c3C(=O)OCC)cc12; assay: Mixed-type inhibition of human thrombin assessed as substrate Vmax at 40 uM using varying levels of spectrozyme TH as substrate measured after 10 mins by Michaelis-Menten plot analysis (reference value: 48.2 +/- 2.8 mAU/min)
[15] = test system: CCOC(=O)c1c(C)oc2cc(OCc3ccccc3)c(OCc3oc4cc(OCC5CCCCC5)c(OS(=O)(=O)O)cc4c3C(=O)OCC)cc12; assay: Mixed-type inhibition of human thrombin assessed as substrate Km at 1 uM using varying levels of spectrozyme TH as substrate measured after 10 mins by Michaelis-Menten plot analysis (reference value: 8.6 +/- 2.8 uM)
[16] = test system: CCOC(=O)c1c(C)oc2cc(OCc3ccccc3)c(OCc3oc4cc(OCC5CCCCC5)c(OS(=O)(=O)O)cc4c3C(=O)OCC)cc12; assay: Mixed-type inhibition of human thrombin assessed as substrate Km at 2 uM using varying levels of spectrozyme TH as substrate measured after 10 mins by Michaelis-Menten plot analysis (reference value: 8.6 +/- 2.8 uM)
[17] = test system: CCOC(=O)c1c(C)oc2cc(OCc3ccccc3)c(OCc3oc4cc(OCC5CCCCC5)c(OS(=O)(=O)O)cc4c3C(=O)OCC)cc12; assay: Mixed-type inhibition of human thrombin assessed as substrate Km at 10 uM using varying levels of spectrozyme TH as substrate measured after 10 mins by Michaelis-Menten plot analysis (reference value: 8.6 +/- 2.8 uM)
[18] = test system: CCOC(=O)c1c(C)oc2cc(OCc3ccccc3)c(OCc3oc4cc(OCC5CCCCC5)c(OS(=O)(=O)O)cc4c3C(=O)OCC)cc12; assay: Mixed-type inhibition of human thrombin assessed as substrate Km at 40 uM using varying levels of spectrozyme TH as substrate measured after 10 mins by Michaelis-Menten plot analysis (reference value: 8.6 +/- 2.8 uM)

| inhibition (Prothrombin [1]) [%] | IC50 (Prothrombin [2]) [µM] | Efficacy (Prothrombin [2]) [%] | inhibition (Prothrombin [3]) | Molecule | further results |
| --- | --- | --- | --- | --- | --- |
| > 50 | > 500 | – | – | CCOC(=O)c1c(C)oc2cc(OCc3ccc(OC(C)C)cc3)c(OS(=O)(=O)O)cc12 | – |
| > 50 | 229 | 75.9 | – | CCOC(=O)c1c(C)oc2cc(OCc3cccc(OCOC)c3)c(OS(=O)(=O)O)cc12 | – |
| – | 3.8 | 77 | > 50% | CCOC(=O)c1c(C)oc2cc(OC)c(OCc3oc4cc(OCC5CCCCC5)c(OS(=O)(=O)O)cc4c3C(=O)OCC)cc12 | – |
| – | 2.6 | 57 | > 50% | CCOC(=O)c1c(C)oc2cc(OCc3cccc(OC(C)C)c3)c(OCc3oc4cc(OC)c(OS(=O)(=O)O)cc4c3C(=O)OCC)cc12 | – |
| – | 4 | 59 | > 50% | CCOC(=O)c1c(C)oc2cc(OCc3cccc(OCOC)c3)c(OCc3oc4cc(OC)c(OS(=O)(=O)O)cc4c3C(=O)OCC)cc12 | – |
| – | 14 | 74 | > 50% | CCOC(=O)c1c(C)oc2cc(OCc3ccccc3)c(OCc3oc4cc(OC)c(OS(=O)(=O)O)cc4c3C(=O)OCCOS(=O)(=O)O)cc12 | – |
| > 50 | > 500 | – | – | CCOC(=O)c1c(C)oc2cc(OCc3ccccc3)c(OCc3cccc(S(=O)(=O)O)c3)cc12 | – |
| > 50 | > 500 | – | – | CCOC(=O)c1c(C)oc2cc(OCC3CCCCC3)c(OS(=O)(=O)O)cc12 | – |
| > 50 | > 500 | – | – | Cc1oc2cc(OCc3ccccc3)c(OS(=O)(=O)O)cc2c1C(=O)O | – |
| > 50 | > 500 | – | – | COC(=O)c1c(C)oc2cc(OCc3cccc(OS(=O)(=O)O)c3)c(OCc3cccc(S(=O)(=O)O)c3)cc12 | – |
| > 50 | > 500 | – | – | CCOC(=O)c1c(C)oc2cc(OCc3cccc(OC(C)C)c3)c(OS(=O)(=O)O)cc12 | – |
| – | > 300 | – | inactive | CCOC(=O)c1c(C)oc2cc(Oc3cccc(OS(=O)(=O)O)c3)c(OCc3oc4cc(OC)c(OS(=O)(=O)O)cc4c3C(=O)OCC)cc12 | – |
| > 50 | > 500 | – | – | COc1cc2oc(C)c(C(=O)OCCOS(=O)(=O)O)c2cc1OS(=O)(=O)O | – |
| > 50 | 134 | 101 | – | CCOC(=O)c1c(C)oc2cc(OC)c(OCc3cccc(S(=O)(=O)O)c3)cc12 | – |
| – | > 300 | – | inactive | CCOC(=O)c1c(C)oc2cc(OS(=O)(=O)O)c(OCc3oc4cc(OC)c(OS(=O)(=O)O)cc4c3C(=O)OCC)cc12 | – |
| > 50 | 134 | 72 | – | CCOC(=O)c1c(C)oc2cc(OCc3ccccc3)c(OS(=O)(=O)O)cc12 | – |
| > 50 | > 500 | – | – | CCOC(=O)c1c(C)oc2cc(OCc3cccc(OS(=O)(=O)O)c3)c(OS(=O)(=O)O)cc12 | – |
| – | 8.7 | 93 | > 50% | CCOC(=O)c1c(C)oc2cc(OCC3CCCCC3)c(OCc3oc4cc(OCC5CCCCC5)c(OS(=O)(=O)O)cc4c3C(=O)OCC)cc12 | – |
| – | 3.2 | 58 | > 50% | CCOC(=O)c1c(COc2cc3c(C(=O)OCCc4ccccc4)c(C)oc3cc2OC)oc2cc(OC)c(OS(=O)(=O)O)cc12 | – |
| – | 2 | 57 | > 50% | CCOC(=O)c1c(C)oc2cc(OCc3ccccc3)c(OCc3oc4cc(OC)c(OS(=O)(=O)O)cc4c3C(=O)OCC)cc12 | – |
| > 50 | 168 | 95 | – | COc1cc2oc(C)c(C(=O)OCc3ccccc3)c2cc1OS(=O)(=O)O | – |
| – | 4.9 | 68 | > 50% | CCCOC(=O)c1c(COc2cc3c(C(=O)OCc4ccccc4)c(C)oc3cc2OC)oc2cc(OC)c(OS(=O)(=O)O)cc12 | – |
| – | 3.3 | 61 | > 50% | CCOC(=O)c1c(C)oc2cc(OCc3ccc(OCOC)cc3)c(OCc3oc4cc(OC)c(OS(=O)(=O)O)cc4c3C(=O)OCC)cc12 | – |
| – | 2.6 | 66 | > 50% | CCOC(=O)c1c(COc2cc3c(C(=O)OCc4ccc(OCOC)cc4)c(C)oc3cc2OC)oc2cc(OC)c(OS(=O)(=O)O)cc12 | – |
| – | 2.3 | 74 | > 50% | CCOC(=O)c1c(C)oc2cc(OCc3ccc(OC(C)C)cc3)c(OCc3oc4cc(OC)c(OS(=O)(=O)O)cc4c3C(=O)OCC)cc12 | – |
| – | 2.6 | 63 | > 50% | CCOC(=O)c1c(C)oc2cc(OCC3CCCCC3)c(OCc3oc4cc(OC)c(OS(=O)(=O)O)cc4c3C(=O)OCC)cc12 | – |
| – | – | – | – | Prothrombin (Homo sapiens) (from UniProt P00734) | Vmax [4]: 44.1 mAU/min; Vmax [5]: 30.9 mAU/min; Vmax [6]: 23.7 mAU/min; Km [7]: 8.3 µM; Km [8]: 9.2 µM; Km [9]: 7.4 µM; Km [10]: 6.8 µM; Vmax [11]: 43.8 mAU/min; Vmax [12]: 38.7 mAU/min; Vmax [13]: 32.5 mAU/min; Vmax [14]: 26.5 mAU/min; Km [15]: 8.8 µM; Km [16]: 10.7 µM; Km [17]: 29.7 µM; Km [18]: 61 µM |
